High-throughput results from PubChem BioAssay.
Only some compounds are listed: those with a hit (about 2% of all), similar ones and a draw of the others.
DENV2 CPE rescue: protects cells from dengue virus 2 cytopathic effect. CPE inhibition, % at 9.99 µM. 350,000 tested, 1.7% active. DENV2-infected cells, cytopathic effect rescue, plate reader; in the data active = CPE inhibition above about 20%, passing the limit was not always enough; inconclusive = no clear call, values can overlap the other calls; tested in BHK-21 cells
Xi reactivation: activators of X-chromosome reactivation in mouse fibroblasts | XiGFP mouse fibroblasts, % GFP-positive cells imaging, 3 d; cells co-treated with 5-aza-dC sensitizer; scaled so ellipticine positive control = 100% | activation, % at 7.58 µM | 360,000 tested, 0.055% active;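 active = mean normalized replicate activation at least 10% and every replicate at or above 10%; inconclusive = only one of the two criteria met; inactive = mean below 10% and not all replicates reach 10%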
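Material: XiGFP fibroblasts, SV40-immortalized. Buffer or medium: DMEM plus 5-aza-dC sensitizer. Compound: single concentration per compound, delivered by pin transfer. Times: 3 days compound exposure. Controls: ellipticine 6 µM.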
E-sel inducer: induces E-selectin expression in human endothelial cells; P16581; HUVEC E-selectin immunofluorescence imaging; normalized: neutral wells 0, TNF-alpha wells 100; activation, % at 7.58 µM; 260,000 tested, 0.37% active; AID 686992;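 active = mean E-selectin-positive cell signal at least 10% of the positive control, reached in at least 60% of replicates, without over 20% cell loss; inconclusive = no rule given, readout overlaps actives, possibly toxicity-flagged; inactive = the rest, including those meeting only one limit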
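Read-out: % PE-positive cells | Test system: HUVEC | Doses: One compound dose added by pin transfer | Buffer or medium: EGM-2 over gelatin coat | Signal: Immunofluorescence imaging | Benchmarks: TNF-alpha, DMSO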
S100A4 MyoIIA: inhibitors of human S100A4 binding to myosin IIA peptide | P26447 | S100A4/TAMRA-MyoIIA peptide fluorescence polarization | inhibition, % at 10.7 µM | 360,000 tested, 0.14% active;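 active = mean inhibition of at least 70% across replicates, with every replicate also reaching that level; inconclusive = mean inhibition reaches 70% but some replicates fall short; inactive = mean inhibition below 70%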
Target sequence (P26447 whole entry, looked up): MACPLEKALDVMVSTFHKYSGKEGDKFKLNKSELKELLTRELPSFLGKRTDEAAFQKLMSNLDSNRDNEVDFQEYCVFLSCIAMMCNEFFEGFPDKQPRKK
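System – human S100A4 monomer protein, biochemical binding assay · Buffer or medium – Calcium-containing HEPES buffer, pH 7.2 · Timing – 5 min between mix addition and reading · Also added – TAMRA-labelled myosin IIA heavy-chain peptide probe, 5 nM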
Each line names hits and unclear results; the compound was inactive in the other large screens.

CN(C[C@H](CC1CCCCC1)N(C[C@H](Cc1ccccc1)N(CCc1ccccc1)N=O)N=O)N=O	none
CC1C(=O)N(Cc2cn(CC3CCCCC3)nn2)CCS(=O)(=O)N1Cc1ccc(-c2ccncc2)cc1 (stereo not drawn)	none
NS(=O)(=O)c1ccc(CCNC(=O)C2CCCN2C(=O)c2cccs2)cc1 (stereo not drawn)	DENV2 CPE rescue 94.7
Cn1c2ccccc2c2cc(/C=N/NC(=O)c3cc(O)cc(O)c3)ccc21	E-sel inducer 74.3
COc1ccc(-c2nnc3n2CCCCC3)cc1OC	E-sel inducer 35.5
COCC(=O)N1CC2(C1)[C@H](c1ccc(-c3ccc(C)cc3)cc1)[C@@H](CO)N2C(C)=O	none
O=C(C[C@H]1CC[C@@H]2[C@H](COC[C@@H](O)CN2C(=O)c2ccccc2)O1)Nc1ccccc1	none
Cc1ccccc1-c1ccc([C@H]2[C@@H](CO)N3CCCCN(C(=O)Nc4ccccc4)C[C@H]23)cc1	none
Cc1ccc(NC(=S)N2CCCCCC2)c(C)c1	none
NC(=O)CC[C@H](NC(=O)[C@H](Cc1ccccc1)n1c(=O)[nH]c2ccccc2c1=O)C(=O)N1CCC[C@H]1C(=O)O	DENV2 CPE rescue 66 (no result: Xi reactivation, E-sel inducer)
O=C1CCN(Cc2cccnc2)CCN1[C@H](CO)c1ccccc1	none
CCCCNC(=O)C1(C)CCN1C(=O)c1cc(-c2cccs2)oc1C (stereo not drawn)	DENV2 CPE rescue 32.8 (no result: E-sel inducer)
COc1cccc(CNC(=O)C[C@H]2CC[C@@H](NC(=O)C3CCC3)[C@H](CO)O2)c1	DENV2 CPE rescue 36
N#C[C@H]1[C@@H](c2ccc(C#CC3CCCC3)cc2)[C@@H](CO)N1S(=O)(=O)c1ccccc1	none
CCCN1CCN(C(=O)c2ccc(CS(=O)c3ccc(Cl)cc3)o2)CC1 (stereo not drawn)	E-sel inducer 49
O=C(Nc1cscc1S(=O)(=O)c1ccc(Cl)cc1)c1ccccc1Cl	none (no result: E-sel inducer)
NC(=O)C1CCN(C(=O)CC2(CC(=O)O)CCCCC2)CC1	none (no result: E-sel inducer)
COc1ccc(C2=Nn3c(nnc3-c3ccccc3OC)SC2)cc1OCC1CC1	DENV2 CPE rescue 25.1
COc1ccccc1C#Cc1ccc2c(c1)O[C@H](CN(C)Cc1cncnc1)[C@@H](C)CN([C@H](C)CO)S2(=O)=O	Xi reactivation 25.6
O=C(C[C@@H]1CC[C@H]2[C@@H](COC[C@@H](O)CN2C(=O)c2cccnc2)O1)Nc1ccc(-c2ccccc2)cc1	none
Cc1ccc(S(=O)(=O)c2nnn3c2nc(N2CCOCC2)c2ccccc23)cc1C	DENV2 CPE rescue 25 (no result: E-sel inducer)
CC(C)CC#Cc1ccc2c(c1)O[C@H](CN(C)Cc1ccncc1)[C@H](C)CN([C@@H](C)CO)S2(=O)=O	E-sel inducer 107.8
CO[C@H](CN(C)C(=O)Nc1ccc(C(F)(F)F)cc1)[C@@H](C)CN(Cc1ccccc1Cl)[C@@H](C)CO	Xi reactivation inconclusive
OC[C@H]1CC[C@@H]2O[C@H](CCc3ccc(-c4ccccc4)cc3)[C@@H](n3cc(C4CC4)nn3)C[C@@H]2O1	DENV2 CPE rescue 52.9 (no result: Xi reactivation, E-sel inducer)
CC1NC2(C(=O)N(Cc3ccccc3)c3ccccc32)C2C(=O)N(c3ccccc3)C(=O)C12 (stereo not drawn)	S100A4 MyoIIA 85.6
C[C@@H]1CCCCO[C@@H](CN(C)Cc2ccccc2)[C@H](C)CN([C@H](C)CO)C(=O)c2cc(NC(=O)Nc3ccc(F)cc3)ccc2O1	DENV2 CPE rescue 41.0
CCCCOc1ccc(OCCCN2CCOCC2)cc1	none
O=C(O)CNC(=O)/C(=C/c1cccc([N+](=O)[O-])c1)NC(=O)c1ccco1	none (no result: E-sel inducer)
Cc1cc(=O)n(C(C)Cc2ccccc2)n1C(C)Cc1ccccc1 (stereo not drawn)	none
C[C@H]1CN([C@@H](C)CO)C(=O)CCCn2nncc2CO[C@H]1CN(C)Cc1cccc(C(F)(F)F)c1	none
COCC(=O)N1[C@H](CO)[C@H]2c3ccccc3N(C(=O)c3cccc(OC)c3)C[C@H]21	DENV2 CPE rescue 55
C[C@@H]1CN([C@H](C)CO)C(=O)c2cccc(NC(=O)c3ccncc3)c2O[C@@H]1CN(C)C(=O)Nc1ccccc1	DENV2 CPE rescue 54
O=C1CC(C(=O)N2CCN(c3ccccn3)CC2)CN1Cc1ccccc1Cl (stereo not drawn)	S100A4 MyoIIA 185
CCCN(C1CCS(=O)(=O)C1)S(=O)(=O)c1ccc2ccccc2c1 (stereo not drawn)	none (no result: E-sel inducer)
CN(C)CCN1CCN(C(c2ccnc3ccccc23)c2nnnn2-c2ccc3c(c2)OCCO3)CC1 (stereo not drawn)	DENV2 CPE rescue 21.5
